{"data": "Experimental data gathered from unrelated publications"}
{"SMILES": "CC[C@H](C)[C@@H]1NC(=O)[C@H](CC(C)C)NC(=O)[C@@H](CC(C)C)NC(=O)[C@H]2CCCN2C(=O)[C@H](Cc2ccc(OC)cc2)NC(=O)[C@@H](CC(C)C)NC1=O", "medium": "PAMPA", "tested at": "10 µM", "time": "7 h", "Papp [×10⁻⁶ cm/s]": 11.9}
{"SMILES": "O=C(Nc1ccc2c(c1)B(O)OC2)c1ccc(OCc2ccc(Cl)cc2)cc1", "medium": "PAMPA", "tested at": "200 µM", "time": "5 h", "pH": "pH 7.4", "Papp [×10⁻⁶ cm/s]": 4.4}
{"SMILES": "COc1ccc(C[C@@H]2NC(=O)[C@@H](CC(C)C)NC(=O)CNC(=O)[C@H](CC(C)C)NC(=O)[C@@H](CC(C)C)NC(=O)[C@H]3CCCN3C2=O)cc1", "medium": "PAMPA", "tested at": "10 µM", "time": "7 h", "Papp [×10⁻⁶ cm/s]": 9.1}
{"SMILES": "CC(NC(C)(C)C)C(=O)c1cccc(Cl)c1 (stereo not drawn)", "medium": "PAMPA-BBB", "tested at": "1 µM", "time": "18 h", "Papp [×10⁻⁶ cm/s]": 16}
{"SMILES": "O=C1NC(=O)C(c2ccccc2)(c2ccccc2)N1", "medium": "PAMPA", "tested at": "200 µM", "time": "5 h", "pH": "pH 7.4", "Papp [×10⁻⁶ cm/s]": 6.1}
{"SMILES": "CNC(=O)[C@@H](NC(=O)c1cc(OCC2(C)COC2)c(C2CC2)cn1)C(C)(C)C", "medium": "PAMPA", "Papp [×10⁻⁶ cm/s]": 5.17}
{"SMILES": "O=C1[O][Pt]2([NH][C@@H]3CCCC[C@H]3[NH]2)[O]C1=O (relative stereo)", "medium": "PAMPA", "pH": "pH 6.8", "Papp [×10⁻⁶ cm/s]": 0.448}
{"SMILES": "CC[C@@H](C)[C@@H]1NC(=O)[C@@H](Cc2ccc(Cl)cc2)NC(=O)CN(C)C(=O)[C@H]([C@H](C)CC)NC(=O)[C@@H](Cc2ccc(Cl)cc2)NC(=O)CN(C)C1=O", "medium": "PAMPA", "Papp [×10⁻⁶ cm/s]": 33}
{"SMILES": "CN1CCN(C(c2ccc(Cl)cc2)c2ccc(Cl)cc2)CC1", "medium": "PAMPA", "Papp [×10⁻⁶ cm/s]": 1020}
{"SMILES": "N#Cc1ccc(COc2cccc(C(=O)Nc3ccc4c(c3)B(O)OC4)c2)cc1", "medium": "PAMPA", "tested at": "200 µM", "time": "5 h", "pH": "pH 7.4", "Papp [×10⁻⁶ cm/s]": 0.076}
{"SMILES": "CC[C@@H](C)[C@@H]1NC(=O)[C@@H](CC(C)C)NC(=O)CN(C)C(=O)[C@H]([C@H](C)CC)NC(=O)[C@@H](CC(C)C)NC(=O)CN(C)C1=O", "medium": "PAMPA", "Papp [×10⁻⁶ cm/s]": 38}
{"SMILES": "COCCOCCOCCOCCOc1c(OC)cc2cc(C(=O)N3C[C@@H](CCl)c4c3cc(O)c3[nH]c(C(=O)OC)cc43)[nH]c2c1OC", "medium": "PAMPA", "tested at": "1 µM", "time": "5 h", "pH": "pH 7.4", "Papp [×10⁻⁶ cm/s]": 10}
{"SMILES": "Cc1nc([C@@](C)(CC2CC2)NC(=O)c2cc(OCC(F)(F)F)c(C3CC3)cn2)no1", "medium": "PAMPA", "Papp [×10⁻⁶ cm/s]": 2.44}
{"SMILES": "O=c1cc(-c2ccc(O)cc2)oc2cc(O)cc(O)c12", "medium": "PAMPA-BBB", "tested at": "1 µM", "time": "18 h", "Papp [×10⁻⁶ cm/s]": 13.9}
{"SMILES": "O=C(Nc1cccc(B(O)O)c1)c1cccc(OCc2ccccc2)c1", "medium": "PAMPA", "tested at": "200 µM", "time": "5 h", "pH": "pH 7.4", "Papp [×10⁻⁶ cm/s]": 0.1}
